Source: ChEMBL document CHEMBL1155469, “Peptide nucleic acids conjugated to short basic peptides show improved pharmacokinetics and antisense activity in adipose tissue” (J Med Chem, 2010)
The source made the active and inactive calls. The rule behind the calls is not given here.

Assays:
Mus musculus [1] = assay: Toxicity in Balb/C mouse assessed as change in body weight at 10 to 40 mg/kg, ip administered thrice a week for 2 weeks measured 48 hrs after last dose; format: organism-based; design: dose 10-40 mg/kg, route intraperitoneal; details: in vivo
In short: (§1)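 Male Balb/c mice, 6–8 wk, n=4/group, received compound i.p. in PBS (10 ul/g) 3x/wk for 2 wk. Body weight was monitored throughout. At 48 h after the last dose, mice were anesthetized with isoflurane and bled by cardiac puncture. Serum AST, ALT, BUN, bilirubin, glucose and triglycerides were compared with the saline group. ALT rise below 2x normal was counted as absent.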

Mus musculus [2] = assay: Toxicity in Balb/C mouse assessed as change in serum AST levels at 10 to 40 mg/kg, ip administered thrice a week for 2 weeks measured 48 hrs after last dose; format: organism-based; design: dose 10-40 mg/kg, route intraperitoneal; details: in vivo; in short: as §1
Mus musculus [3] = assay: Toxicity in Balb/C mouse assessed as change in serum ALT levels at 10 to 40 mg/kg, ip administered thrice a week for 2 weeks measured 48 hrs after last dose; format: organism-based; design: dose 10-40 mg/kg, route intraperitoneal; details: in vivo; in short: as §1
Mus musculus [4] = assay: Toxicity in Balb/C mouse assessed as change in blood urea nitrogen levels at 10 to 40 mg/kg, ip administered thrice a week for 2 weeks measured 48 hrs after last dose; format: organism-based; design: dose 10-40 mg/kg, route intraperitoneal; details: in vivo; in short: as §1
Mus musculus [5] = assay: Toxicity in Balb/C mouse assessed as change in serum bilirubin levels at 10 to 40 mg/kg, ip administered thrice a week for 2 weeks measured 48 hrs after last dose; format: organism-based; design: dose 10-40 mg/kg, route intraperitoneal; details: in vivo; in short: as §1
Mus musculus [6] = assay: Toxicity in Balb/C mouse assessed as change in serum glucose levels at 10 to 40 mg/kg, ip administered thrice a week for 2 weeks measured 48 hrs after last dose; format: organism-based; design: dose 10-40 mg/kg, route intraperitoneal; details: in vivo; in short: as §1
Mus musculus [7] = assay: Toxicity in Balb/C mouse assessed as change in serum triglyceride levels at 10 to 40 mg/kg, ip administered thrice a week for 2 weeks measured 48 hrs after last dose; format: organism-based; design: dose 10-40 mg/kg, route intraperitoneal; details: in vivo; in short: as §1
Mus musculus [8] = assay: Toxicity in Balb/C mouse assessed as increase in spleen weight at 40 mg/kg, ip administered thrice a week for 2 weeks measured 48 hrs after last dose; format: organism-based; design: dose 40 mg/kg, route intraperitoneal; details: in vivo
In short: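 Male Balb/c mice, 6–8 wk, n=4/group, were dosed i.p. in PBS 3x/wk for 2 wk at 40 mg/kg. They were killed by cervical dislocation 48 h after the last dose. Spleen weight was taken at necropsy and compared with the saline-treated group.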

Mus musculus [9] = assay: Inhibition of PTEN expression in Balb/C mouse liver at 10 to 40 mg/kg, ip administered thrice a week for 2 weeks measured 48 hrs after last dose by Western blot analysis; format: functional, organism-based
In short: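 Male Balb/c mice, 6–8 wk, n=4/group, dosed i.p. in PBS 3x/wk for 2 wk and killed 48 h after the last dose. Tissue was homogenized in RIPA buffer with protease inhibitors, and protein was measured by Lowry assay. Lysates were run on 10% PAGE and blotted to PVDF. Blots were probed with rabbit anti-PTEN (1:1000) and HRP anti-rabbit (1:2500), with ECL detection.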

Mus musculus [10] = assay: Inhibition of PTEN expression in Balb/C mouse kidney assessed as upregulation of isoform lacking exon at 40 mg/kg, ip administered thrice a week for 2 weeks measured 48 hrs after last dose […]; format: functional; design: scale not given: the % may be the effect or the level left; details: route intraperitoneal
Mus musculus [11] = assay: Inhibition of PTEN expression in Balb/C mouse kidney assessed as reduction of full length transcript at 40 mg/kg, ip administered thrice a week for 2 weeks measured 48 hrs after last dose […]; format: functional; design: scale not given: the % may be the effect or the level left; details: route intraperitoneal
Mus musculus [12] = assay: Inhibition of PTEN expression in ip dosed Balb/C mouse white adipose tissue assessed as reduction of full length transcript administered thrice a week for 2 weeks measured 48 hrs after last dose […]; format: functional, organism-based
Mus musculus [13] = assay: Inhibition of PTEN expression in ip dosed Balb/C mouse white adipose tissue assessed as upregulation of isoform lacking exon administered thrice a week for 2 weeks measured 48 hrs after last dose […]; format: functional, organism-based
Mus musculus [14] = assay: Acute toxicity in Balb/C mouse assessed as change in body weight at 37 mg/kg, ip administered thrice a week for 2 weeks measured 48 hrs after last dose; format: organism-based; design: dose 37 mg/kg, route intraperitoneal; details: in vivo
In short: (§2)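 Male Balb/c mice aged 6–8 weeks, n=4 per group, dosed i.p. with compound suspended in PBS and filter sterilized, 10 ul/g body weight. Body weight tracked throughout the live phase. Under isoflurane anaesthesia, terminal cardiac-puncture bleed; serum taken for transaminases and other chemistries. Sacrifice by cervical dislocation 48 h after last dose, with liver and spleen weighed at necropsy. Kidneys examined by histopathology.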

Mus musculus [15] = assay: Acute toxicity in Balb/C mouse assessed as change in body weight at 25 mg/kg, ip administered BID for 5 days measured 48 hrs after last dose; format: organism-based; design: dose 25 mg/kg, route intraperitoneal; details: in vivo; in short: as §2
Mus musculus [16] = assay: Acute toxicity in Balb/C mouse assessed as change in organ weight at 37 mg/kg, ip administered thrice a week for 2 weeks measured 48 hrs after last dose; format: organism-based; design: dose 37 mg/kg, route intraperitoneal; details: in vivo; in short: as §2
Mus musculus [17] = assay: Acute toxicity in Balb/C mouse assessed as change in organ weight at 25 mg/kg, ip administered BID for 5 days measured 48 hrs after last dose; format: organism-based; design: dose 25 mg/kg, route intraperitoneal; details: in vivo; in short: as §2
Mus musculus [18] = assay: Acute toxicity in Balb/C mouse assessed as change in serum chemistry at 37 mg/kg, ip administered thrice a week for 2 weeks measured 48 hrs after last dose; format: organism-based; design: dose 37 mg/kg, route intraperitoneal; details: in vivo; in short: as §2
Mus musculus [19] = assay: Acute toxicity in Balb/C mouse assessed as change in serum chemistry at 25 mg/kg, ip administered BID for 5 days measured 48 hrs after last dose; format: organism-based; design: dose 25 mg/kg, route intraperitoneal; details: in vivo; in short: as §2

## Cc1cn(CC(=O)N(CCNC(=O)CN(CCNC(=O)[C@H](CCCCN)N(CCNC(=O)[C@H](CCCCN)NC(=O)[C@H](CCCCN)NC(=O)[C@H](CCCCN)NC(=O)[C@H](CCCCN)NC(=O)[C@H](CCCCN)NC(=O)[C@H](CCCCN)NC(=O)[C@H](CCCCN)NC(=O)[C@@H](N)CCCCN)C(=O)Cn2cc(C)c(=O)[nH]c2=O)C(=O)Cn2ccc(N)nc2=O)CC(=O)NCCN(CC(=O)NCCN(CC(=O)NCCN(CC(=O)NCCN(CC(=O)NCCN(CC(=O)NCCN(CC(=O)NCCN(CC(=O)NCCN(CC(=O)NCCN(CC(=O)NCCN(CC(=O)NCCN(CC(=O)NCCN(CC(=O)NCCN(CC(=O)N[C@@H](CCCCN)C(N)=O)C(=O)Cn2cnc3c(N)ncnc32)C(=O)Cn2ccc(N)nc2=O)C(=O)Cn2cnc3c(N)ncnc32)C(=O)Cn2cc(C)c(=O)[nH]c2=O)C(=O)Cn2ccc(N)nc2=O)C(=O)Cn2cc(C)c(=O)[nH]c2=O)C(=O)Cn2cnc3c(N)ncnc32)C(=O)Cn2ccc(N)nc2=O)C(=O)Cn2cnc3c(N)ncnc32)C(=O)Cn2ccc(N)nc2=O)C(=O)Cn2cnc3c(=O)[nH]c(N)nc32)C(=O)Cn2cnc3c(N)ncnc32)C(=O)Cn2ccc(N)nc2=O)c(=O)[nH]c1=O
Mus musculus [1]
  Activity: Non-toxic
Mus musculus [2]
  Activity: Non-toxic
Mus musculus [3]
  Activity: Non-toxic
Mus musculus [4]
  Activity: Non-toxic
Mus musculus [5]
  Activity: Non-toxic
Mus musculus [6]
  Activity: Non-toxic
Mus musculus [7]
  Activity: Non-toxic
Mus musculus [8]
  Activity: 145%
Mus musculus [9]
  inhibition: inactive
Mus musculus [10]
  Activity: 185%
Mus musculus [11]
  Activity: 70%
Mus musculus [12]
  Activity: Dose-dependent effect
Mus musculus [13]
  Activity: Dose-dependent effect
Mus musculus [14]
  Activity: Non-toxic
Mus musculus [15]
  Activity: Non-toxic
Mus musculus [16]
  Activity: Non-toxic
Mus musculus [17]
  Activity: Non-toxic
Mus musculus [18]
  Activity: Non-toxic
Mus musculus [19]
  Activity: Non-toxic
